Compound activity from PubChem BioAssay.
SIRT5 inh = inhibitors of human sirtuin-5 desuccinylase | Purified SirT5, succinyl-peptide AMC, trypsin-coupled fluorescence | inhibition, % at 15 µM | 330,000 tested, 1.1% active; in the data active = inhibition above about 15%; inconclusive = no clear call, values can overlap the other calls
Target sequence (Q9NXA8 whole entry, looked up): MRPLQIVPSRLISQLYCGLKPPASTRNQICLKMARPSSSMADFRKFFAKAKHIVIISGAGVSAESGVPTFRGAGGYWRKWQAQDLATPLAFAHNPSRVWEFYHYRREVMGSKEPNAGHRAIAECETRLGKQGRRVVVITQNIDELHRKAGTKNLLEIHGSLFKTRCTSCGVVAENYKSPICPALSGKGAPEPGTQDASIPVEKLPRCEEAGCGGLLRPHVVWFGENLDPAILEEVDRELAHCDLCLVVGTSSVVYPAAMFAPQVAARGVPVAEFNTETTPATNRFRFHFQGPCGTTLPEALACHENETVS
DENV2 CPE = protects cells from dengue virus 2 cytopathic effect | AID 651640 | DENV2-infected cells, cytopathic effect rescue, plate reader | 350,000 tested, 1.7% active | CPE inhibition, % at 9.99 µM; in the data active = CPE inhibition above about 20%, passing the limit was not always enough; inconclusive = no clear call, values can overlap the other calls; tested in BHK-21 cells;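 note: 0% = median of neutral control wells and 100% = median of positive control wells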
E-sel inducer = induces E-selectin expression in human endothelial cells; 260,000 tested, 0.37% active; AID 686992; activation, % at 7.58 µM; HUVEC E-selectin immunofluorescence imaging; normalized: neutral wells 0, TNF-alpha wells 100; P16581;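 active = mean E-selectin-positive cell signal at least 10% of the positive control, reached in at least 60% of replicates, without over 20% cell loss; inconclusive = no rule given, readout overlaps actives, possibly toxicity-flagged; inactive = the rest, including those meeting only one limit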
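Read-out basis: % PE-positive cells; Test system: HUVEC primary endothelial cells; Technique: immunofluorescence imaging; Dosing: single-point compound dose.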
The depositor's hits bear a star; u = inconclusive; x = no result given; ! = not confirmed by another sample. Shown are actives, neighbours in structure and some others; about 2.8% of the full set was active somewhere.

SMILES	SIRT5 inh	DENV2 CPE	E-sel inducer
CCN1[C@H](C(=O)OC)[C@@H](CO)[C@@H]2Cn3c(ccc(-c4cccc(C(=O)N(C)C)c4)c3=O)[C@@H]21	4	7	0
O=C1C=C(c2c(O)ccc3ccccc23)c2ccccc2C1=O	x	-2	0
CO[C@@H](CN(C)C(=O)c1ccc2c(c1)OCO2)[C@@H](C)CN([C@@H](C)CO)S(=O)(=O)c1ccccc1	-2	2	0
CCCNC(=O)Nc1ccc2c(c1)OC[C@@H](C)N(C(=O)C1CCCC1)C[C@@H](C)[C@H](OC)CN(C)C2=O	x	x	0
C[C@H]1CN([C@@H](C)CO)C(=O)Cc2cc(NC(=O)C3CCCCC3)ccc2O[C@H]1CN(C)C(=O)Nc1cccc2ccccc12	1	u	3
C#Cc1ccc([C@@H]2C=C(C(=O)N3CCCCCCC3)O[C@H](OCC)[C@H]2CCCO)cc1	0	-2	x
Cc1ccc(/C(O)=C2\C(=O)C(=O)N(C)C2c2ccccc2)cc1 (centres undefined)	x	39*	0
COc1ccc(CNC(=O)C[C@H]2C=C[C@@H](NC(=O)c3ccc4c(c3)OCO4)[C@@H](CO)O2)cc1	11	-11	0
CCOc1ccccc1N(CC(=O)NCCSc1ccccn1)S(=O)(=O)c1ccccc1	2	2	1
CCN1C(=NCCc2c[nH]c3ccccc23)N[C@@H](c2ccccc2)[C@H](C(=O)OC)[C@H]1C	x	27*	0
CCCC#Cc1ccc([C@H]2[C@H](CO)N3CCCCN(Cc4cccnc4)C[C@@H]23)cc1	-1	u	0
COc1ccc2c3c(n(C)c2c1)[C@H](CO)N(C(=O)C1CCCC1)CC31CCN(Cc2cccc(F)c2)CC1	1	-11	0
COc1ccc(S(=O)(=O)N(C)C[C@H]2OCCCC[C@@H](C)Oc3ccc(NC(=O)Nc4ccc(F)cc4)cc3C(=O)N([C@@H](C)CO)C[C@H]2C)cc1	17*	-1	0
COc1ccc2c3c([nH]c2c1)[C@H](CO)N(C(=O)C1CCCC1)CC31CN(S(C)(=O)=O)C1	6	14	0
Cc1ccc(S(=O)(=O)N[C@@H](CC(C)C)C(=O)N2CCC(C(=O)N[C@@H](Cc3ccccc3)C(=O)O)CC2)cc1	x	-3	x
COc1cc(C=C2NC(=O)NC2=O)ccc1O	x	-2	0
COCC#Cc1cnc2c(c1)C(=O)N([C@@H](C)CO)C[C@H](C)[C@@H](CN(C)Cc1ccc(-c3ccccc3)cc1)O2	-1	8	0
CC(C)(C)C(=O)c1cn(CC(=O)O)c2ccccc12	-3	-6	x
C[C@H](CO)N1C[C@H](C)[C@H](CN(C)C(=O)Nc2ccccc2)Oc2ccc(NC(=O)CCCCCC(=O)Nc3ccccc3N)cc2C1=O	-4	52*	0
C[C@@H]1CN([C@H](C)CO)C(=O)Cc2cc(NC(=O)CCCCCC(=O)Nc3ccccc3N)ccc2O[C@H]1CN(C)Cc1ccc(Oc2ccccc2)cc1	15*	2	12
C[C@@H]1CN([C@H](C)CO)S(=O)(=O)c2ccc(C3=CCCC3)cc2O[C@H]1CN(C)C(=O)Cc1ccncc1	4	-5	1
O=c1[nH]ccc2c(O)cccc12	-1	-5	0
O=C(CN1CCOCC1)N[C@H]1CC[C@H](CCNC(=O)C2CCCC2)O[C@H]1CO	2	-4	0
COCCCNC(=O)CCn1c(=O)c2ccccc2n(Cc2cccc([N+](=O)[O-])c2)c1=O	29*	-2	0
CC(C)NC(=O)N(C)C[C@@H]1OCCCC[C@H](C)Oc2ccc(NS(=O)(=O)c3ccc(Cl)cc3)cc2C(=O)N([C@@H](C)CO)C[C@@H]1C	0	-9	0
SMILES	SIRT5 inh	DENV2 CPE	E-sel inducer
Cc1noc(C)c1NC(=O)Nc1ccc2c(c1)C(=O)N([C@H](C)CO)C[C@@H](C)[C@@H](CN(C)S(=O)(=O)c1ccc(F)cc1)OCCCC[C@H](C)O2	-4	u	0
COCC#Cc1ccc([C@@H]2[C@@H](CO)N3C(=O)CN(C(=O)C4CCOCC4)C[C@H]23)cc1	-7	-3	0
COC(=O)C[C@H]1CC[C@@H](NC(=O)Nc2ccc(C(F)(F)F)cc2)[C@H](CO)O1	-1	-1	0
O=C(C[C@H]1CC[C@@H]2[C@H](COC[C@@H](O)CN2Cc2nccs2)O1)NCc1ccc(Oc2ccccc2)cc1	0	6	0
COc1ccc(S(=O)(=O)N(C)C[C@@H]2OCCCC[C@@H](C)Oc3ccc(NC(=O)Nc4ccc(F)cc4)cc3C(=O)N([C@@H](C)CO)C[C@@H]2C)cc1	17*	4	0
CCN1/C(=N\N)c2cccc3cccc1c23	0	u	37*
C=CCNC(=S)N1CCOCC1	1	7	x
O=C(c1ccccc1Cc1ccccc1)N1CCN(S(=O)(=O)c2ccccc2)CC1	-2	68*	0
CCCNC(=O)Nc1ccc2c(c1)OC[C@@H](C)N(C(=O)C1CC1)C[C@H](C)[C@@H](OC)CN(C)C2=O	-1	u	0
CNC(=O)C[C@H]1CC[C@@H]2[C@H](COc3ccc(NC(=O)c4cccs4)cc3C(=O)N2C)O1	x	2	0
Cn1c2ccccc2c(=O)c2cc(C#Cc3ccccn3)ccc21	3	3	0
CCn1c(C)cc(/C=C2/SC(=O)N(C(C)C(=O)OC)C2=O)c1C (centres undefined)	-1	-1	0
CCCNC(=O)[C@@H]1[C@@H](CO)[C@@H]2Cn3c(cccc3=O)[C@H]1N2C(=O)C1CCCC1	4	2	0
CN(C)S(=O)(=O)c1cccc(NC(=S)N/N=C/c2cccc(O)c2)c1	3	-9	x
CC(C)NC(=O)N1Cc2cc(C(=O)NC3CCC3)nc(-c3cccc(-c4cccnc4)c3)c2[C@@H]1CCO	2	30*	0
O=C(CN1CCOCC1)N1CC[C@H]2[C@H](CO)Nc3ccc(-c4ccc(F)cc4)cc3[C@H]21	34*	-12	0
CO[C@H]1CN(C)C(=O)c2ccc(NS(=O)(=O)c3ccccc3F)cc2OC[C@H](C)NC[C@H]1C	-4	9	0
COCCNC(=O)C[C@H]1CC[C@H]2[C@@H](COC[C@H](O)CN2C(=O)Nc2ccccc2OC)O1	2	u	0
CC(C)c1cn(CC[C@H]2CC[C@H](NC(=O)C3CCOCC3)[C@@H](CO)O2)nn1	-1	-3	1
C[C@H](CO)N1C[C@H](C)[C@H](CN(C)C)Oc2cc(C#CC3CCCC3)ccc2S1(=O)=O	7	59*	0
CCOC(=O)c1ccc(NC(=O)c2nc[nH]c2C(=O)NC[C@H](C)O)cc1	1	80*	x
COc1ccccc1Nc1nc(NCCO)nc(N2CCCC2)n1	-2	-1	0
O=C(COC(=O)/C=C/c1ccc(S(=O)(=O)N2CCOCC2)cc1)NCc1ccc(Cl)cc1	25*	5	1
CCC(=O)N(C)C[C@@H]1[C@@H](c2ccc(-c3ccccc3F)cc2)[C@H](CO)N1C(C)=O	22*	17	0
COC(=O)[C@@]1(Cc2ccc(F)cc2)[C@H]2c3cc(C(=O)N4CCCC4)n(Cc4ccccc4)c3C[C@H]2CN1C(=O)c1ccccc1	-8	0	-7
COc1cccc(C(=O)Nc2ccc3c(c2)C(=O)N(C)C[C@H](OC)[C@@H](C)CN(C(C)=O)[C@H](C)CO3)c1	-1	64*	0
CC(=O)N1Cc2cc(C(=O)NCC(F)(F)F)nc(-c3cccc(-c4cc5ccccc5o4)c3)c2[C@H]1CCO	3	25*!	1
